25 molecules from ChEMBL document CHEMBL3992564, “Design and synthesis of novel, potent and selective hypoxanthine analogs as adenosine A1 receptor antagonists and their biological evaluation” (Bioorg Med Chem, 2017) can be followed below.

Where only a bound is given, the exact number is not on record here.

Experiment [1] addresses T1, Adenosine receptor A1 (Homo sapiens, UniProt P30542).
T1 sequence (P30542 whole entry): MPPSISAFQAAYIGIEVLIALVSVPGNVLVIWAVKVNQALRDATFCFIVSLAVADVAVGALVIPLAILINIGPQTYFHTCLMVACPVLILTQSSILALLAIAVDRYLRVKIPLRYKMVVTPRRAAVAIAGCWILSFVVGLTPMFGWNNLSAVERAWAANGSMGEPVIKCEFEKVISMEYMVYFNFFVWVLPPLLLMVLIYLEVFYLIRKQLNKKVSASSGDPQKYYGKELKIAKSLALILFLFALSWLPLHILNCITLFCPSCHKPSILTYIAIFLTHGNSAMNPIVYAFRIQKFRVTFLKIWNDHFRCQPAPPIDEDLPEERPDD
Kind of experiment: Displacement of [3H]DPCPX from human adenosine A1 receptor expressed in HEK293 cell membranes after 90 mins. For orientation: Displacement assays read how much labelled ligand stays bound in the presence of the test substance.

In experiment [2] the target is T2, Adenosine receptor A2b (Homo sapiens) (UniProt P29275).
T2 sequence (whole entry): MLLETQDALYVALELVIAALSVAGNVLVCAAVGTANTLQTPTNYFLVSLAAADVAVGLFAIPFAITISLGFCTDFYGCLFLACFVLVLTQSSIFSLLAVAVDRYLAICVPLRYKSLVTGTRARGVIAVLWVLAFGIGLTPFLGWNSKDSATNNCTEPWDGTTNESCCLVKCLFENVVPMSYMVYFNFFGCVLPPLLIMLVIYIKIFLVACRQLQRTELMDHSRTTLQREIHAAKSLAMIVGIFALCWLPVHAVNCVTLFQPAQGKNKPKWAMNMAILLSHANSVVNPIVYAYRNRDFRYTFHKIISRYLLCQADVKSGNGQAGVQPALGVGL
Kind of experiment: Displacement of [3H]MRS-1754 from human adenosine A2B receptor expressed in HEK293 cell membranes at 1 uM after 90 mins relative to control. In outline: (§1)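 Membranes from HEK-293 cells stably transfected with human receptor, pre-treated with adenosine deaminase. Radioligands: 1 nM [3H]DPCPX (A1), 1 nM [3H]ZM241385 (A2A), 1.6 nM [3H]MRS-1754 (A2B), 2 nM [3H]HEMADO (A3). Buffers: Tris pH 7.4 (A1, A2A, A3) or pH 6.5 (A2B), with ADA. Incubated 90 min at room temperature, then filtered. Nonspecific binding defined with 100 µM NECA. Ki from 8 concentrations run in triplicate.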

The next experiment concerns the target Adenosine receptor A2a (Homo sapiens, UniProt P29274). Kind of experiment: Displacement of [3H]ZM241385 from human adenosine A2A receptor expressed in HEK293 cell membranes at 1 uM after 90 mins relative to control. In outline:
as §1

In experiment [3] the target is T3, Adenosine receptor A3 (Homo sapiens) (UniProt P0DMS8).
T3 sequence (whole entry): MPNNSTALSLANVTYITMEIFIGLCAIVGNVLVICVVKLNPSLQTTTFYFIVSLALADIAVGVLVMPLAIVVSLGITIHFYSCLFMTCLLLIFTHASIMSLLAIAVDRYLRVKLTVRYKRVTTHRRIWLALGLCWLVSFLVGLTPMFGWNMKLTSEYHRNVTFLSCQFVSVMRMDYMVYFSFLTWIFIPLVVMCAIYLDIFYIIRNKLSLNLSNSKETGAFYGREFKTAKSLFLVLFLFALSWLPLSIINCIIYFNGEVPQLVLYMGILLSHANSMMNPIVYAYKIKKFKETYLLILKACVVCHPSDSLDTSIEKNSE
Kind of experiment: Displacement of [3H]HEMADO from human adenosine A3 receptor expressed in HEK293 cell membranes at 1 uM after 90 mins relative to control. The method, boiled down: as §1

The target of experiment [4] is T1, Adenosine receptor A1. Briefly: Antagonist activity at human adenosine A1 receptor expressed in HEK293 cells assessed as reduction in CPA-mediated inhibition of forskolin-stimulated cAMP level preincubated for 15 mins followed by CPA treatment for 15 mins and subsequent addition of forskolin measured after 30 mins by HTRF assay. Type of experiment: functional, cell-based. (cAMP levels reflect the balance of adenylyl cyclase and phosphodiesterase activity.)

Chain of Adenosine receptor A2a (P29274 whole entry): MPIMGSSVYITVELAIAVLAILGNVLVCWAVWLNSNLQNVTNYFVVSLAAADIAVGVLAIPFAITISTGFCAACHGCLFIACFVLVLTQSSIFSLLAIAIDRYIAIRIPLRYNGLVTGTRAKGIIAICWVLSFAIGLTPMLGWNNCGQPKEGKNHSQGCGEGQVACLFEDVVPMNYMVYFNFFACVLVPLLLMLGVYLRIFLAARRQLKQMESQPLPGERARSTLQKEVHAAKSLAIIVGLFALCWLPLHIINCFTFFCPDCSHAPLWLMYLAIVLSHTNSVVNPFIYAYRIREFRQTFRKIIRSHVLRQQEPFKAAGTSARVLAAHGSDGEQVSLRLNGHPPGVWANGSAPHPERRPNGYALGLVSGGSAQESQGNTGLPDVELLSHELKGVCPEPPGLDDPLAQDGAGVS

What is called Ki is a dissociation constant, usually derived from enzyme kinetics or from competition with a known ligand. A word on the inhibition: it is how much of the control response was suppressed. Low values mean little suppression, high ones strong suppression. In turn, `CCCn1c(Oc2ccc3[nH]ccc3c2)nc2nc(C3CCCC3)[nH]c2c1=O` had a Ki at Adenosine receptor A1 [1] of 36 nM. Also, the values for the inhibition (in experiment [2]; on Adenosine receptor A2a; in experiment [3]) were 0%, 0% and 34%, respectively.

Consider `CCCn1c(NCc2ccc(C(F)(F)F)cc2)nc2nc(C3CCCC3)[nH]c2c1=O`, for which the Ki on Adenosine receptor A1 [1] was found to be 23 nM. In addition, the results for the inhibition (in experiment [2]; on Adenosine receptor A2a; in experiment [3]) were 0%, 0% and 23%, respectively.

Regarding `CCCn1c(OC2CCN(C)C2)nc2nc(C3CCCC3)[nH]c2c1=O` (centres undefined), on Adenosine receptor A1 [1], the Ki is over 1000 nM.

In the case of `CCCn1c(Oc2cncc(Cl)c2)nc2nc(C3CCCC3)[nH]c2c1=O`, the Ki on Adenosine receptor A1 [1] was 12 nM; on Adenosine receptor A1 [4] it was 2.2 nM. The results for the inhibition (in experiment [2]; on Adenosine receptor A2a; in experiment [3]) were 37%, 22% and 76%, respectively.

Turning to `CCCn1c(O[C@@H]2CCOC2)nc2nc(C3CCCC3)[nH]c2c1=O`, the Ki on Adenosine receptor A1 [1] was 50 nM.

At Adenosine receptor A1 [1], `CCCn1c(NCc2ccc(C)cc2)nc2nc(C3CCCC3)[nH]c2c1=O` showed a Ki of 27 nM. Also, the results for the inhibition (in experiment [2]; at Adenosine receptor A2a; in experiment [3]) were 6%, 0% and 24%, respectively.

As for `CCCn1c(OC2CCOCC2)nc2nc(C3CCCC3)[nH]c2c1=O`, the Ki on Adenosine receptor A1 [1] came out at 20 nM; at Adenosine receptor A1 [4], 12 nM. Besides, the inhibition was found to be 56% in experiment [2], 82% on Adenosine receptor A2a and 0% in experiment [3].

On Adenosine receptor A1 [1], `CCCn1c(Oc2ccc(C(N)=O)cc2)nc2nc(C3CCCC3)[nH]c2c1=O` showed a Ki of over 1000 nM.

The molecule `CCCn1c(Nc2ccc(F)cc2)nc2nc(C3CCCC3)[nH]c2c1=O` yielded a Ki at Adenosine receptor A1 [1] of over 1000 nM. For the same molecule, the inhibition was found to be 6% in experiment [2], 0% at Adenosine receptor A2a and 24% in experiment [3].

With `CCCn1c(Oc2cccc3cc[nH]c23)nc2nc(C3CCCC3)[nH]c2c1=O`, the Ki on Adenosine receptor A1 [1] worked out at 5.5 nM; on Adenosine receptor A1 [4], 5.6 nM. For the same molecule, the inhibition in experiment [2] came out at 42%; on Adenosine receptor A2a, 25%; in experiment [3] it was 40%.

In the case of `CCCn1c(Nc2cccc(C(F)(F)F)c2)nc2nc(C3CCCC3)[nH]c2c1=O`, the Ki at Adenosine receptor A1 [1] was 370 nM. Further, the inhibition stood at 5% in experiment [2] and 27% at Adenosine receptor A2a.

`CCCn1c(Oc2ccc(S(N)(=O)=O)cc2)nc2nc(C3CCCC3)[nH]c2c1=O` gave a Ki on Adenosine receptor A1 [1] of over 1000 nM.

Molecule `CCCn1c(Oc2cccc3[nH]ccc23)nc2nc(C3CCCC3)[nH]c2c1=O` displayed a Ki at Adenosine receptor A1 [1] of 74 nM.

Molecule `CCCn1c(Oc2cc(C)ccn2)nc2nc(C3CCCC3)[nH]c2c1=O` returned an inhibition constant Ki at Adenosine receptor A1 [1] of over 1000 nM.

In the case of `CCCn1c(O[C@H]2CCOC2)nc2nc(C3CCCC3)[nH]c2c1=O`, the inhibitory constant (Ki) on Adenosine receptor A1 [1] is 85 nM.

For `CCCn1c(Oc2cccc(O)c2)nc2nc(C3CCCC3)[nH]c2c1=O`, the Ki at Adenosine receptor A1 [1] was 10.5 nM. For the same molecule, the inhibition in experiment [2] is 53%; at Adenosine receptor A2a it was 81%; in experiment [3], 69%.

The molecule `CCCn1c(Nc2ccccc2)nc2nc(C3CCCC3)[nH]c2c1=O` returned a Ki at Adenosine receptor A1 [1] of over 1000 nM.

Molecule `CCCn1c(Oc2cccnc2Cl)nc2nc(C3CCCC3)[nH]c2c1=O` returned a Ki at Adenosine receptor A1 [1] of 3.6 nM.

The molecule `CCCn1c(Oc2cccc(CC(=O)O)c2)nc2nc(C3CCCC3)[nH]c2c1=O` had a Ki on Adenosine receptor A1 [1] of over 1000 nM.

`CCCn1c(Oc2ccc(C)nc2)nc2nc(C3CCCC3)[nH]c2c1=O` registered a Ki at Adenosine receptor A1 [1] of 630 nM.

Turning to `CCCn1c(-c2cccc(O)c2)nc2nc(C3CCCC3)[nH]c2c1=O`, the figures for the Ki on Adenosine receptor A1 [1] and on Adenosine receptor A1 [4] were 1 nM and 0.2 nM, respectively. The values for the inhibition (in experiment [2]; on Adenosine receptor A2a) were 100% and 74%, respectively.

Molecule `CCCn1c(OC2CCOC2)nc2nc(C3CCCC3)[nH]c2c1=O` (centres undefined) registered an inhibition constant (Ki) on Adenosine receptor A1 [1] of 59 nM.

As to `CCCn1c(NCc2cccc(Cl)c2)nc2nc(C3CCCC3)[nH]c2c1=O`, the Ki at Adenosine receptor A1 [1] was found to be 120 nM.

At Adenosine receptor A1 [1], `CCCn1c(-c2cccc(C(N)=O)c2)nc2nc(C3CCCC3)[nH]c2c1=O` gave a Ki of over 1000 nM.

In turn, `CCCn1c(Nc2cccc(F)c2)nc2nc(C3CCCC3)[nH]c2c1=O` gave a Ki at Adenosine receptor A1 [1] of 4500 nM. Also, the figures for the inhibition (in experiment [2]; at Adenosine receptor A2a) were 16% and 31%, respectively.
